In the data set the test system is MS2 coat protein. As to the kind of experiment: apparent Kd, MS2 coat protein; higher = weaker binding; RNA-MaP array; FMN 200 µM where present. In a few lines: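 SNAP-549-labelled MS2 coat protein, doubled from 0.7 or 1.5 nM to 3 µM, was titrated over designs transcribed by stalled E. coli RNA polymerase on Illumina sequencing-chip clusters. Titrations were run without and then with constant ligand in 100 mM Tris-HCl pH 7.5, 80 mM KCl, 4 mM MgCl2, BSA, DTT, yeast tRNA and Tween-20. The apparent Kd is the median of filtered per-cluster fits to green signal normalised to red-channel RNA signal and control-cluster median Fmax.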

Setting [1] is: designed as: OFF switch for flavin mononucleotide, no ligand.
[2] abbreviates: ligand present: flavin mononucleotide, designed as: OFF switch for flavin mononucleotide.
[3] abbreviates: designed as: ON switch for flavin mononucleotide, no ligand.
The mark [4] stands for this setting: ligand present: flavin mononucleotide, designed as: ON switch for flavin mononucleotide.

For the sequence “CUCAGACAUGAGGAUCACCCAUGUGAGGAUAUGAUGCGAUCGUCGAAAGACGAUAGCAUCAGAAGGUACAAAUG”, the apparent Kd (in general, a dissociation constant that holds for the conditions of the assay) is, setting by setting: under setting [1], 53.1 nM; under setting [2], 40.5 nM.

For “ACAUGAUCAGGAUAUACAUGAGGAUCACCCAUGUAAAUCAAAAAAAAACUUUCUUUAUGUAGAAGGGAUCUUGU”, the “apparent Kd” value is 14.4 nM under setting [1] and 15.5 nM under setting [2].

With “AAGGAAACCACAGGAUAUGGCUAGAAUAUCUAGCCAGAAGGGUGGUCGAAACCAUGUAAAUACAUGAGGAUCACCCAUGUGUCC”, the “apparent Kd” value runs as follows: under setting [3], 345 nM; under setting [4], 378 nM.

For the sequence “UUUACAUGAGGAUCACCCAUGUAUAGAACGGUUAAUUAAAGUGAGGAUAUACAUAAUUUUAAAUUGUAGAAGGCACUGGGUACA”, the “apparent Kd” value under setting [3] came out at 14.4 nM and the “apparent Kd” value under setting [4] amounted to 19.9 nM.

With “AGCAGACGAGGAUAUAGAUUUAAGUACAUGAGGAUCACCCAUGUACACAUGUAUUUAGAUUUAGAAGGCGUCUGCU”, the “apparent Kd” value is, setting by setting: under setting [1], 666 nM; under setting [2], 664 nM.

As for “AAUUGGAUGCAGAAGGCAUGGACGACUCGUCAAAUUAACAUGAGGAUCACCCAUGUCAAAAGACAUGAGGAUAUGCAUCCUAAA”, the “apparent Kd” value reads like this: under setting [3], 189 nM; under setting [4], 12.6 nM.

For “UUUUUACAUGAGGAUCACCCAUGUCAGGAUAUGAUUAUAUUUUAUUAUUUUAUUUUUUUCAGAAGGGACUAUUA”, the “apparent Kd” value by setting is: under setting [1], 117 nM; under setting [2], 56.9 nM.

Consider “UUAGUUUUGCAAGGAUAUGUUUAUUUAUAGUUGCCUCUUACAUGAGGAUCACCCAUGUUUUACUUACAGAAGGUGCAAUGAUUU”, for which the “apparent Kd” value came out at 165 nM under setting [1] and 416 nM under setting [2].

Consider “AUGAGAGCAGGAUAUGCAGGUGUGCCGGAAGAAAGAAGAAGACAUGAGGAUCACCCAUGUAGAAGGGCUAGCCC”, for which the “apparent Kd” value came out at 19.1 nM under setting [1] and 15.6 nM under setting [2].

Consider “GGAUCAUAUGUUAGGAUAUGCUGGACCUUGGUUCAGCAGAAGGGACAUGAGGAUCACCCAUGUCAUGUCGAUCC”, for which the “apparent Kd” value stood at 21 nM under setting [1] and 22.3 nM under setting [2].

“AAAUAAAGGAUUAAGGAUAUAUCACAUGAAACAUGAGGAUCACCCAUGUAAUAAUAUAAAGGGUGAUAGAAGGUAGUUUAUAAAUA”: the “apparent Kd” value by setting is: under setting [3], 415 nM; under setting [4], 440 nM.

Consider “UGGCUACAUGAGGAUCACCCAUGUCAGGAUAUGCCGUUGGAUUGCCUUCGUCGUUCGGGUAGAAGGGACUGCGG”, for which the “apparent Kd” value under setting [1] turned out to be 22.1 nM and the “apparent Kd” value under setting [2] was 21.5 nM.

On to “UUUCGGCAUGUAGGAUAUGGGUCCGAUUAGGAUUUAGAAGGACAUGAGGAUCACCCAUGUGCAUUUAAUUGGUCAUUACCUUUU”, for which the “apparent Kd” value turned out to be 62.9 nM under setting [1] and 74 nM under setting [2].

As for “UAUAUGUCAGGAUAUUAGUUGUGGACGAAUUUCACUUCUGCUGAGAAGGGACAUGAGGAUCACCCAUGUUCCUC”, the “apparent Kd” value runs as follows: under setting [1], 15.4 nM; under setting [2], 16 nM.

Take “ACACAUGAGGAUCACCCAUGUACGCGCUGACAGGAGGUCUCACAGGAUAUAUGUAGUGAUGCUACAUAGAAGGGUGAUACCGCG”: the “apparent Kd” value amounted to 67.5 nM under setting [3] and 16.2 nM under setting [4].

With “AGCUGUGGCAGAGGAUAUACAAUCCUAAUCCAUUGCAAAUAGCGAUGGACAUGAGGAUCACCCAUGUAGAAGGCUGUCUCAGCA”, the “apparent Kd” value is, setting by setting: under setting [1], 297 nM; under setting [2], 65.2 nM.

Take “UCCUACAUGGGAGGAUAUGGGACAUGAGGAUCACCCAUGUGAAAAUUAAAUAUGCCGAGAGGCAACUAGAAGGCCCAUGUAGGU”: the “apparent Kd” value under setting [3] was 35.8 nM and the “apparent Kd” value under setting [4] came to 19.2 nM.

In the case of “GGUGCGUUUGUGAGGAUAUGCUGGUCCUUGGUUCUGCAGAAGGCACAUGAGGAUCACCCAUGUGGUGUCGUACC”, the “apparent Kd” value under setting [1] was found to be 77 nM and the “apparent Kd” value under setting [2] came out at 162 nM.

For the sequence “UUGGACGUCGUAGGAUAUGUAGGAUAUUCCUACAUGAGGAUCACCCAUGUUGACAUGGAAGAAGGACGGAAGGACGAUGUCCAU”, the “apparent Kd” value under setting [3] is 899 nM and the “apparent Kd” value under setting [4] worked out at 18.9 nM.

Take “CCUAAGGACACAGGAUAUAGCGUGGUGGCUAGACUCCAACGGCGAGCGGCGCUAGAAGGGUGACCACAUGAGGAUCACCCAUGU”: the “apparent Kd” value by setting is: under setting [3], 553 nM; under setting [4], 193 nM.

For “UGUCGGAGCGGAGGAUAUUACAUGAGGAUCACCCAUGUAUGAACCAAUAGCUGGAAACAGCAAUGUAAGAAGGCUGCUCCGACA”, the “apparent Kd” value runs as follows: under setting [1], 9.67 nM; under setting [2], 131 nM.

On to “GCCAGAGCAGGAUAUCUAUAUUAUCACAUGAGGAUCACCCAUGUCCAGCGAAAGCUGGAGGGAGAAGGGCUCUGGC”, for which the “apparent Kd” value is 73.2 nM under setting [1] and 33.8 nM under setting [2].

In the case of “GUCGGAAACGACAAGUAGCAAUCGGAGGAUAUUCAUUAAAACAUGAGGAUCACCCAUGUAAAUUGGGAGAAGGCCGAUUGCUAC”, the “apparent Kd” value worked out at 17.8 nM under setting [3] and 5.31 nM under setting [4].

For the sequence “AAUUAAUUAAUACAUGAGGAUCACCCAUGUAAUUAUUAGAUCAAGGAUAUCAGCUCGAAUAGAGCUGAGAAGGUGAUCACAUGU”, the “apparent Kd” value reads like this: under setting [3], 475 nM; under setting [4], 111 nM.

For the sequence “CUGCUCCGUGUAGGAUAUGCAUACUCCCAUUAUGCAGAAGGACAUGAGGAUCACCCAUGUAUGUUAUUAUCAUGUGUUGCGUGC”, the “apparent Kd” value by setting is: under setting [1], 42.5 nM; under setting [2], 185 nM.

With “UGGUACUAGGGAGGAUAUGGGAAGAUACAUGAGGAUCACCCAUGUUUAAGAAUGCCGACAGGCAACUAGAAGGCCCUAGUACCU”, the “apparent Kd” value was found to be 414 nM under setting [3] and 20.2 nM under setting [4].

Consider “UCAACUCCCGUCAGGAUAUGUUGCUCUAGGGAGCAGUAGAAGGGACAUGAGGAUCACCCAUGUUAUCCGUGUAU”, for which the “apparent Kd” value is 17.2 nM under setting [1] and 20.6 nM under setting [2].

On to “CCGACGAAAGUCGAACGAUGUAGCAGAAGGACAUGAGGAUCACCCAUGUCAGCUGUAACAGCCAUGUAGGAUAUGCUACAUCGA”, for which the “apparent Kd” value under setting [1] came out at 4.41 nM and the “apparent Kd” value under setting [2] was determined as 5.85 nM.

On to “CAUACACAUGAGGAUCACCCAUGUGAGGAUAUGAAUACGUUGUCCGUAGGCGACGUGAUCAGAAGGCGCUUGGU”, for which the “apparent Kd” value under setting [1] was 45.4 nM and the “apparent Kd” value under setting [2] was 61.8 nM.

Consider “UGGGCGAGCCCAGUACUCACACAUGAGGAUCACCCAUGUGACGAGGAUAUAGACAGCGAUGCGUGCUAGAAGGCGUCACGGUAG”, for which the “apparent Kd” value runs as follows: under setting [1], 10.9 nM; under setting [2], 35.3 nM.

For the sequence “CGAGCUGCUGUGAGGAUAUACCUAUGGAUACAUGGGUAGAAGGCACAUGAGGAUCACCCAUGUCCUGCAGCUCG”, the “apparent Kd” value is, setting by setting: under setting [1], 43.2 nM; under setting [2], 273 nM.

For “GGUCUACAUGAGGAUCACCCAUGUCAGGAUAUCGUGUGUUUUUUUUCGGCCGCGCGUGCGAGAAGGGACGUCUU”, the “apparent Kd” value is, setting by setting: under setting [1], 17.6 nM; under setting [2], 18.1 nM.

As to “UUACUAUCACAGAAGGGUGGAUAGUAUAUAGACGCAGGAUAUGUGACAUGAGGAUCACCCAUGUUUCACCGGCAUGAGGAUCAA”, the “apparent Kd” value amounted to 11.4 nM under setting [1] and 15.3 nM under setting [2].

For the sequence “UAUAUAUAGUAAGGAUAUGUAAUUAUUUUAUACACAGAAGGUACUGACAUGAGGAUCACCCAUGUUUUAGUGUGGGCAUGUAGA”, the “apparent Kd” value runs as follows: under setting [1], 55.3 nM; under setting [2], 86.5 nM.

For the sequence “AGUACUCAAAGAGUACCCAUACGGACAUGAGGAUCACCCAUGUAGGAUAUGCUACUCAAAGAGUAGUAGAAGGACAUAUUCCUC”, the “apparent Kd” value by setting is: under setting [1], 9.52 nM; under setting [2], 20.3 nM.

Regarding “UUAUUGUGAGGAUAUCAGGUGUGCUAGCGUACUGGUACAUCUGAGAAGGCACAUGAGGAUCACCCAUGUUCCUU”, the “apparent Kd” value turned out to be 14.3 nM under setting [1] and 37.3 nM under setting [2].

“AGGUACGGUCGAUCAUACCAAGGUAGAAGGCGACUGGGAAUGUGAGACAUGAGGAUCACCCAUGUCGAGGAUAUACCUGAAAGU”: the “apparent Kd” value under setting [1] came out at 192 nM and the “apparent Kd” value under setting [2] is 27.4 nM.

With “UUGUACAUAGGAUAUAGUUGUUUGUACAUGAGGAUCACCCAUGUUAUGUAUCUUUUGCUUCUAGAAGGAUGUUCUU”, the “apparent Kd” value turned out to be 38.7 nM under setting [1] and 27.7 nM under setting [2].

For the sequence “ACAUGAGGAUCACCCAUGUUAAACGAGGAUAUUUGACUGCACAUGAGGUUCACCCAUGUCCUGCCGAAGAAGGUGUGAAUAAUU”, the “apparent Kd” value was found to be 33.9 nM under setting [3] and 32.6 nM under setting [4].

In the case of “AUCAGCUCGUCAGGAUAUACAUGAUAGAUCGAUUAAUUAAUUAAUUUAACAUGAGGAUCACCCAUGUAGAAGGGACGAGCUGAU”, the “apparent Kd” value runs as follows: under setting [1], 68.5 nM; under setting [2], 67.4 nM.

As to “AUUUAGUGCGAGAAGGCGUGGUCACAUGAGGAUCACCCAUGUCAGUACACGAGGAUAUCGAUUCGCUAUGUAAACAUAUGCGAC”, the “apparent Kd” value runs as follows: under setting [3], 66.8 nM; under setting [4], 6.62 nM.

Take “UACCUCUCAGGAUAUGAGCAGCAGGACAUGAGGAUCACCCAUGUUAUAUAGGGUCCUGGUUUAGAAGGGAGCGAAU”: the “apparent Kd” value runs as follows: under setting [1], 26 nM; under setting [2], 28.1 nM.

Regarding “GGAAAGCGAGGAUAUACAUGAGGAUCACCCAUGUAAAAGAAAAGAAAAGAAAGAAAAUGUAGAAGGCGCAAAAA”, the “apparent Kd” value under setting [1] was found to be 47.8 nM and the “apparent Kd” value under setting [2] was determined as 48.4 nM.

In the case of “CGGCCGGAUCGAGGAUAUAAGUCUAGGACAUGAGGAUCACCCAUGUAUGUCUUAGAAGGCGAUCCGGCCAGCCUGUUACAGGCA”, the “apparent Kd” value reads like this: under setting [3], 32.9 nM; under setting [4], 6.18 nM.

For “GGAUUAAUAGUCCACAUGAGGAUCACCCAUGUAGUAUUUUGCAAGGAUAUGGUGGGACUUCGUGGCCAGAAGGUGUAAAGGAUC”, the “apparent Kd” value runs as follows: under setting [3], 128 nM; under setting [4], 99.2 nM.

In the case of “GGAAAGCGAGGAUAUACAUGAGGAUCACCCAUGUAAACAAACAAACAAACAAACAAAUGUAGAAGGCGCAAAAC”, the “apparent Kd” value runs as follows: under setting [1], 43.9 nM; under setting [2], 43 nM.

Turning to “UUUACAUGAGGAUCACCCAUGUCUUGCAAGAUGAGUUCUGGUGAGGAUAUACAUGAUAAAGAACUGUAGAAGGCACUGGGUACA”, the “apparent Kd” value turned out to be 305 nM under setting [3] and 362 nM under setting [4].

With “GGUGUAUAUGAGAAGGCGAUCAUGAAACAUGAUCGAGGAUAUCAUGUAAACAUGAGGAUCACCCAUGUAUGGGAAUAUUGCACC”, the “apparent Kd” value under setting [3] was found to be 133 nM and the “apparent Kd” value under setting [4] came out at 15 nM.

These data come from the EternaBench riboswitch data.
